Source: ChEMBL document CHEMBL4316599, “Synthesis, in vitro and in vivo biological evaluation of substituted 3-(5-imidazo[2,1-b]thiazolylmethylene)-2-indolinones as new potent anticancer agents” (Eur J Med Chem, 2019)
Calls of active or inactive are those of the source. The calls are words filed in the database; no cut-off is given here.

Legend:
HeLa [1] = test: Cell cycle arrest in human HeLa cells assessed as reduction in accumulation of cells at G1 phase up to 1000 nM after 24 hrs by propidium iodide staining-based flow cytometric analysis; format: functional
How it was run: (§1)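 Cells exposed to a range of concentrations for 24 h (HeLa at 5×10^5 cells), then fixed in ice-cold 70% ethanol. Lysis buffer with RNase A and 0.1% Triton X-100 was applied before PI staining. DNA content was read by flow cytometry and G1/S/G2/M fractions taken from DNA histograms. Mean ± SEM of two independent experiments.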

K562 [2] = test: Cytotoxicity against human K562 cells after 16 hrs by SRB assay; conditions: K562, 16 h
HeLa [3] = test: Induction of apoptosis in human HeLa cells assessed as increase in caspase-9 activity at 50 to 250 nM after 24 hrs by Western blot analysis; format: functional, cell-based
How it was run: (§2)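 HeLa cells treated 24 h, washed in ice-cold PBS and lysed on ice 30 min. Lysates were spun at 15000 x g, 4 °C. 10 µg protein run on SDS-PAGE and blotted to PVDF. Blots were blocked in 5% BSA overnight at 4 °C and probed 2 h at room temperature. Detection by HRP-secondary and ECL, with bands normalized to β-actin as fold of untreated. Three independent experiments, one-way ANOVA/Dunnett.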

K562 [4] = test: Cytotoxicity against human K562 cells after 48 hrs by SRB assay; format: functional, cell-based
Tubulin (Bos taurus) [5] = target: T1, Tubulin (Bos taurus) (UniProt Q6B856+Q862L2+Q862F3); test: Inhibition of [3H]colchicine binding to bovine brain tubulin at 5 uM after 20 mins relative to control
How it was run: (§3)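 Reaction mixtures held 1 μM tubulin, 5 μM [³H]colchicine and test compound at 5 or 50 μM. Read-out was percent inhibition of colchicine binding.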

[6] = Cytotoxicity against human COLON cells after 48 hrs by SRB assay; format: functional
How it was run: (§4)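 NCI-60 screen: single-dose pass at 10^-5 M, then a five-concentration assay from 10^-9 to 10^-4 M (highest 100 μM). Exposure was 48 h under standard NCI protocols. GI50, TGI and LC50 were derived per cell line and averaged by subpanel. Repeated tests are the mean of two experiments.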

HeLa [7] = test: Cell cycle arrest in human HeLa cells assessed as accumulation of cells at G2/M phase after 24 hrs by propidium iodide staining-based flow cytometric analysis; format: functional; how it was run: as §1
A549 [8] = test: Cell cycle arrest in human A549 cells assessed as accumulation of cells at G2/M phase after 24 hrs by propidium iodide staining-based flow cytometric analysis; format: functional; how it was run: as §1
Melanoma cell line = test: Cytotoxicity against human melanoma cells after 48 hrs by SRB assay; format: functional; how it was run: as §4
K562 [9] = test: Cell cycle arrest in human K562 cells assessed as mitotic index at 10 times IC50 by Giemsa staining-based assay (reference value: 3%); format: functional
CNS carcinoma cell = test: Cytotoxicity against human CNS cancer cells after 48 hrs by SRB assay; format: functional; how it was run: as §4
HT-29 [10] = test: Cell cycle arrest in human HT-29 cells assessed as accumulation of cells at G2/M phase after 24 hrs by propidium iodide staining-based flow cytometric analysis; format: functional; how it was run: as §1
Breast carcinoma cell = test: Cytotoxicity against human breast cancer cells after 48 hrs by SRB assay; format: functional; how it was run: as §4
K562 [11] = test: Cell cycle arrest in human K562 cells assessed as mitotic index at 5 times IC50 by Giemsa staining-based assay (reference value: 3%); format: functional
A549 [12] = test: Induction of apoptosis in human A549 cells at 100 nM after 24 to 48 hrs by Annexin V-FITC/propidium iodide staining-based flow cytometric analysis; format: functional, cell-based
How it was run: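 A549 cells treated 24 or 48 h at 12.5–100 nM, then double-stained with annexin-V-FITC and PI. Phosphatidylserine exposure was read by flow cytometry. Mean ± SEM of three independent experiments.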

[13] = Cytotoxicity against human PBL after 72 hrs by MTT assay; format: cell-based; conditions: peripheral blood lymphocytes (PBL)
How it was run: (§5)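 Lymphocytes from healthy donors were isolated on a Lymphoprep gradient and held overnight in RPMI-1640 with 10% FBS. Non-adherent cells were set at 5×10^5 cells/mL, either resting or stimulated with 2.5 μg/mL PHA. Cells were exposed to a range of compound concentrations for 72 h and viability read by MTT. GI50 is the mean ± SEM of three separate experiments.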

[14] = Cytotoxicity against human PHA-stimulated PBL after 72 hrs by MTT assay; format: cell-based; conditions: PHA-stimulated peripheral blood lymphocytes (PBL); how it was run: as §5
HT-29 [15] = test: Cell cycle arrest in human HT-29 cells assessed as reduction in accumulation of cells at S phase up to 1000 nM after 24 hrs by propidium iodide staining-based flow cytometric analysis; format: functional; how it was run: as §1
HT-29 [16] = test: Cell cycle arrest in human HT-29 cells assessed as reduction in accumulation of cells at G1 phase up to 1000 nM after 24 hrs by propidium iodide staining-based flow cytometric analysis; format: functional; how it was run: as §1
HeLa [17] = test: Induction of apoptosis in human HeLa cells assessed as decrease in Bcl-2 levels at 50 to 250 nM after 24 hrs by Western blot analysis; format: functional, cell-based; how it was run: as §2
A549 [18] = test: Cell cycle arrest in human A549 cells assessed as reduction in accumulation of cells at G1 phase up to 600 nM after 24 hrs by propidium iodide staining-based flow cytometric analysis; format: functional; how it was run: as §1
Ovarian carcinoma cell = test: Cytotoxicity against human ovarian cancer cells after 48 hrs by SRB assay; format: functional; how it was run: as §4
Tubulin (Bos taurus) [19] = target: T1, Tubulin (Bos taurus); test: Inhibition of [3H]colchicine binding to bovine brain tubulin at 50 uM after 20 mins relative to control; how it was run: as §3
Leukemia cell = test: Cytotoxicity against human leukemia cells after 48 hrs by SRB assay; format: functional; how it was run: as §4
HeLa [20] = test: Cell cycle arrest in human HeLa cells assessed as decrease in p-cdc25c expression at 50 to 250 nM after 24 hrs by Western blot analysis; format: functional, cell-based; how it was run: as §2
K562 [21] = test: Cell cycle arrest in human K562 cells assessed as mitotic index at IC50 by Giemsa staining-based assay (reference value: 3%); format: functional
HeLa [22] = test: Cell cycle arrest in human HeLa cells assessed as reduction in accumulation of cells at S phase up to 1000 nM after 24 hrs by propidium iodide staining-based flow cytometric analysis; format: functional; how it was run: as §1
HeLa [23] = test: Induction of mitochondrial membrane depolarization in human HeLa cells at 250 to 500 nM after 6 to 48 hrs by JC-1 staining-based assay; format: functional, cell-based; conditions: TDE = time-dependent effect
How it was run: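 HeLa cells treated at 250-500 nM for 6, 12, 24 or 48 h, then stained with JC-1. Percentage of cells with low mitochondrial membrane potential measured by flow cytometry. Mean ± SEM of three independent experiments.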

HeLa [24] = test: Induction of apoptosis in human HeLa cells assessed as increase in caspase-3 activity at 50 to 250 nM after 24 hrs by Western blot analysis; format: functional, cell-based; how it was run: as §2
HeLa [25] = test: Induction of ROS generation in human HeLa cells at 250 nM after 12 to 24 hrs by H2-DCFDA staining-based assay; format: functional, cell-based
How it was run: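 HeLa cells treated 6, 12, 24 or 48 h, then loaded with H2-DCFDA and analysed by flow cytometry for ROS. Mean ± SEM of three independent experiments, compared against control.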

Prostatic carcinoma cell = test: Cytotoxicity against human prostate cancer cells after 48 hrs by SRB assay; format: functional; how it was run: as §4
Renal cancer cell line = test: Cytotoxicity against human renal cancer cells after 48 hrs by SRB assay; format: functional; how it was run: as §4
HeLa [26] = test: Induction of apoptosis in human HeLa cells assessed as decrease in Mcl-1 levels at 50 to 250 nM after 24 hrs by Western blot analysis; format: functional, cell-based; how it was run: as §2
Tubulin = Tubulin (Bos taurus, UniProt Q6B856+Q862L2+Q862F3); test: Inhibition of bovine brain tubulin polymerization after 20 mins by spectrophotometric analysis
How it was run: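 Bovine brain tubulin (10 μM) in glutamate buffer preincubated with varying compound levels at 30 °C, then chilled to 0 °C. GTP added to 0.4 mM final, then warmed to 30 °C. Assembly followed by turbidity at 350 nm. IC50 is the concentration halving the extent of assembly after 20 min.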

NSCLC = test: Cytotoxicity against human NSCLC cells after 48 hrs by SRB assay; format: functional; how it was run: as §4
A549 [27] = test: Cell cycle arrest in human A549 cells assessed as reduction in accumulation of cells at S phase up to 600 nM after 24 hrs by propidium iodide staining-based flow cytometric analysis; format: functional; how it was run: as §1
B16-BL6 = test: Antitumor activity mouse B16-BL6 cells implanted in C57BL/6 mouse assessed tumor growth inhibition at 30 mg/kg, ip dosed every other day for 18 days relative to control; format: functional; conditions: 432 h, read-out: TGI
How it was run: (§6)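 Syngeneic allograft: C57BL/6 mice, six weeks old, given 2.5×10^5 BL6-B16 or E0771 cells subcutaneously in the dorsolateral flank in PBS. Dosing began at about 100 mm³. Test compound or reference was given intraperitoneally every other day in 50 μL DMSO, with DMSO vehicle controls. Tumor volume was compared with the vehicle group, 5 animals per group, mean ± SEM, by 2-way ANOVA with Bonferroni correction.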

E0771 = test: Antitumor activity mouse E0771 cells implanted in C57BL/6 mouse assessed tumor growth inhibition at 30 mg/kg, ip dosed every other day for 20 days relative to control; format: functional; conditions: 480 h, read-out: TGI; how it was run: as §6
[28] = read-out: LC50 (the source's name)

O=C1Nc2c(ccc3ccccc23)/C1=C\c1c(-c2cccnc2)nc2sccn12
Activity (HeLa [1]): Active | IC50 (K562 [2]): 0.2 µM | Activity (HeLa [3]): Active | Activity (K562 [4]): Dose-dependent effect | inhibition (Tubulin (Bos taurus) [5]): 31% | GI50 [6]: 0.15 µM | TGI [6]: 9.42 µM | CC50 [6, 28]: 49 µM | Activity (HeLa [7]): Dose-dependent effect | Activity (A549 [8]): Dose-dependent effect | GI50 (Melanoma cell line): 1.65 µM | TGI (Melanoma cell line): 17.6 µM | CC50 (Melanoma cell line; [28]): 66.5 µM | Activity (K562 [9]): 78% | GI50 (CNS carcinoma cell): 1.16 µM | TGI (CNS carcinoma cell): 13.9 µM | CC50 (CNS carcinoma cell; [28]): 47.5 µM | Activity (HT-29 [10]): Dose-dependent effect | GI50 (Breast carcinoma cell): 0.26 µM | LC50 (concentration killing 50% of cells) (Breast carcinoma cell): 70.8 µM | TGI (Breast carcinoma cell): 20.1 µM | Activity (K562 [11]): 64% | Activity (A549 [12]): Active | GI50 at 72 h [13]: 3.1 µM | GI50 at 72 h [14]: 2.5 µM | Activity (HT-29 [15]): Active | Activity (HT-29 [16]): Active | Activity (HeLa [17]): Active | Activity (A549 [18]): Active | GI50 (Ovarian carcinoma cell): 1.21 µM | LC50 (50% lethal concentration) (Ovarian carcinoma cell): 41.2 µM | TGI (Ovarian carcinoma cell): 12.3 µM | inhibition (Tubulin (Bos taurus) [19]): 56% | GI50 (Leukemia cell): 0.11 µM | TGI (Leukemia cell): 46.4 µM | Activity (HeLa [20]): Active | Activity (K562 [21]): 22% | Activity (HeLa [22]): Active | Activity (HeLa [23]): Tde | Activity (HeLa [24]): Active | Activity (HeLa [25]): Active | GI50 (Prostatic carcinoma cell): 0.1 µM | TGI (Prostatic carcinoma cell): 11.1 µM | CC50 (Prostatic carcinoma cell; [28]): 33.4 µM | GI50 (Renal cancer cell line): 1.24 µM | LC50 (50% lethal concentration) (Renal cancer cell line): 49.2 µM | TGI (Renal cancer cell line): 15.9 µM | Activity (HeLa [26]): Active | IC50 (Tubulin): 2.2 µM | GI50 (NSCLC): 1.78 µM | LC50 (NSCLC): 61.7 µM | TGI (NSCLC): 16.2 µM | Activity (A549 [27]): Active

COc1ccc(/C=C\c2cc(OC)c(OC)c(OC)c2)cc1O [COMBRETASTATIN A4]
IC50 (K562 [2]): 0.004 µM | Activity (K562 [4]): Dose-dependent effect | Activity (K562 [9]): 61% | Activity (K562 [11]): 32% | inhibition in vivo at 30 mg/kg (B16-BL6): 16 to 18% | Activity (K562 [21]): 15% | inhibition in vivo at 30 mg/kg (E0771): 30.9%
